Data taken from ChEMBL document CHEMBL4689842, “EUbOPEN Chemogenomics Library wave 1” (2021).

Tested on: HEK-293T
Assay: Multiplex assay against HEK293T;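 on Population Tubulin-Different-Phenotype (%): share of the cells with healthy nuclei that show this phenotype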
Type: toxicity, cell-based
Conditions: human
How it was run: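 Hoechst33342, BioTracker Green Microtubule Cytoskeleton Dye, MitoTracker Red and Annexin V Alexa Fluor 680 were added to live cells at seeding, and imaging on a CQ1 microscope at 37°C and 5% CO2 followed compound addition. Gating by CellPathfinder machine learning separated cells into Hoechst high-intensity objects or normal cells, then normal cells into healthy, pyknosed or fragmented nuclei, then pyknosed cells into mitotic or apoptotic. Per cents of healthy-nucleus cells are reported for the tubulin, mitochondrial-mass and membrane-permeability phenotypes.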

[1] = 12 h, 1 µM, compound concentration 1 uM, replicate 1
[2] = 12 h, 1 µM, compound concentration 1 uM, replicate 2
[3] = 12 h, 10 µM, compound concentration 10 uM, replicate 1
[4] = 12 h, 10 µM, compound concentration 10 uM, replicate 2
[5] = 24 h, 1 µM, compound concentration 1 uM, replicate 1
[6] = 24 h, 1 µM, compound concentration 1 uM, replicate 2
[7] = 24 h, 10 µM, compound concentration 10 uM, replicate 1
[8] = 24 h, 10 µM, compound concentration 10 uM, replicate 2
[9] = 48 h, 1 µM, compound concentration 1 uM, replicate 1
[10] = 48 h, 1 µM, compound concentration 1 uM, replicate 2
[11] = 48 h, 10 µM, compound concentration 10 uM, replicate 1
[12] = 48 h, 10 µM, compound concentration 10 uM, replicate 2

## CCCSc1nc(N[C@@H]2C[C@H]2c2ccc(F)c(F)c2)c2nnn([C@@H]3C[C@H](OCCO)[C@@H](O)[C@H]3O)c2n1 [TICAGRELOR]
[1]
  Population Apoptotic (%): 56%
  Population Fragmented Nuclei (%): 19%
  Population Healthy Nuclei (%): 35%
  Population Hoechst High Intensity Objects (%): 18%
  Population Membrane Permeable-Phenotype (%): 4%
  Population Mitochondria Different-Phenotype (%): 89%
  Population Mitotic Cells (%): 43%
  Population Normal (%): 81%
  Population Pyknosed Nuclei (%): 45%
  Population Tubulin-Different-Phenotype (%): 54%
  Total Cell Count: 167
[2]
  Population Apoptotic (%): 9%
  Population Fragmented Nuclei (%): 3%
  Population Healthy Nuclei (%): 49%
  Population Hoechst High Intensity Objects (%): 3%
  Population Membrane Permeable-Phenotype (%): 10%
  Population Mitochondria Different-Phenotype (%): 21%
  Population Mitotic Cells (%): 90%
  Population Normal (%): 96%
  Population Pyknosed Nuclei (%): 46%
  Population Tubulin-Different-Phenotype (%): 27%
  Total Cell Count: 190
[3]
  Population Apoptotic (%): 68%
  Population Fragmented Nuclei (%): 34%
  Population Healthy Nuclei (%): 4%
  Population Hoechst High Intensity Objects (%): 20%
  Population Membrane Permeable-Phenotype (%): 14%
  Population Mitochondria Different-Phenotype (%): 85%
  Population Mitotic Cells (%): 31%
  Population Normal (%): 79%
  Population Pyknosed Nuclei (%): 60%
  Population Tubulin-Different-Phenotype (%): 85%
  Total Cell Count: 178
[4]
  Population Apoptotic (%): 85%
  Population Fragmented Nuclei (%): 6%
  Population Healthy Nuclei (%): 26%
  Population Hoechst High Intensity Objects (%): 4%
  Population Membrane Permeable-Phenotype (%): 2%
  Population Mitochondria Different-Phenotype (%): 95%
  Population Mitotic Cells (%): 14%
  Population Normal (%): 95%
  Population Pyknosed Nuclei (%): 66%
  Population Tubulin-Different-Phenotype (%): 93%
  Total Cell Count: 176
[5]
  Population Apoptotic (%): 46%
  Population Fragmented Nuclei (%): 23%
  Population Healthy Nuclei (%): 32%
  Population Hoechst High Intensity Objects (%): 18%
  Population Membrane Permeable-Phenotype (%): 2%
  Population Mitochondria Different-Phenotype (%): 75%
  Population Mitotic Cells (%): 53%
  Population Normal (%): 81%
  Population Pyknosed Nuclei (%): 44%
  Population Tubulin-Different-Phenotype (%): 45%
  Total Cell Count: 181
[6]
  Population Apoptotic (%): 18%
  Population Fragmented Nuclei (%): 4%
  Population Healthy Nuclei (%): 62%
  Population Hoechst High Intensity Objects (%): 3%
  Population Membrane Permeable-Phenotype (%): 7%
  Population Mitochondria Different-Phenotype (%): 28%
  Population Mitotic Cells (%): 81%
  Population Normal (%): 96%
  Population Pyknosed Nuclei (%): 33%
  Population Tubulin-Different-Phenotype (%): 48%
  Total Cell Count: 257
[7]
  Population Apoptotic (%): 76%
  Population Fragmented Nuclei (%): 35%
  Population Healthy Nuclei (%): 6%
  Population Hoechst High Intensity Objects (%): 21%
  Population Mitochondria Different-Phenotype (%): 77%
  Population Mitotic Cells (%): 23%
  Population Normal (%): 78%
  Population Pyknosed Nuclei (%): 57%
  Population Tubulin-Different-Phenotype (%): 88%
  Total Cell Count: 178
[8]
  Population Apoptotic (%): 89%
  Population Fragmented Nuclei (%): 4%
  Population Healthy Nuclei (%): 26%
  Population Hoechst High Intensity Objects (%): 7%
  Population Membrane Permeable-Phenotype (%): 0%
  Population Mitochondria Different-Phenotype (%): 95%
  Population Mitotic Cells (%): 10%
  Population Normal (%): 92%
  Population Pyknosed Nuclei (%): 69%
  Population Tubulin-Different-Phenotype (%): 95%
  Total Cell Count: 182
[9]
  Population Apoptotic (%): 55%
  Population Fragmented Nuclei (%): 23%
  Population Healthy Nuclei (%): 40%
  Population Hoechst High Intensity Objects (%): 12%
  Population Membrane Permeable-Phenotype (%): 3%
  Population Mitochondria Different-Phenotype (%): 51%
  Population Mitotic Cells (%): 44%
  Population Normal (%): 87%
  Population Pyknosed Nuclei (%): 36%
  Population Tubulin-Different-Phenotype (%): 50%
  Total Cell Count: 216
[10]
  Population Apoptotic (%): 11%
  Population Fragmented Nuclei (%): 5%
  Population Healthy Nuclei (%): 78%
  Population Hoechst High Intensity Objects (%): 4%
  Population Membrane Permeable-Phenotype (%): 4%
  Population Mitochondria Different-Phenotype (%): 12%
  Population Mitotic Cells (%): 88%
  Population Normal (%): 95%
  Population Pyknosed Nuclei (%): 16%
  Population Tubulin-Different-Phenotype (%): 31%
  Total Cell Count: 492
[11]
  Population Apoptotic (%): 81%
  Population Fragmented Nuclei (%): 38%
  Population Healthy Nuclei (%): 3%
  Population Hoechst High Intensity Objects (%): 24%
  Population Membrane Permeable-Phenotype (%): 50%
  Population Mitochondria Different-Phenotype (%): 75%
  Population Mitotic Cells (%): 18%
  Population Normal (%): 75%
  Population Pyknosed Nuclei (%): 58%
  Population Tubulin-Different-Phenotype (%): 75%
  Total Cell Count: 173
[12]
  Population Apoptotic (%): 92%
  Population Fragmented Nuclei (%): 7%
  Population Healthy Nuclei (%): 29%
  Population Hoechst High Intensity Objects (%): 5%
  Population Membrane Permeable-Phenotype (%): 2%
  Population Mitochondria Different-Phenotype (%): 97%
  Population Mitotic Cells (%): 7%
  Population Normal (%): 94%
  Population Pyknosed Nuclei (%): 63%
  Population Tubulin-Different-Phenotype (%): 86%
  Total Cell Count: 164

## CN1CCN(Cc2ccc(Nc3ncc(Cl)c(Nc4ccccc4S(=O)(=O)N(C)C)n3)cc2)CC1 [DUBERMATINIB]
[1]
  Population Apoptotic (%): 48%
  Population Fragmented Nuclei (%): 14%
  Population Healthy Nuclei (%): 42%
  Population Hoechst High Intensity Objects (%): 12%
  Population Membrane Permeable-Phenotype (%): 0%
  Population Mitochondria Different-Phenotype (%): 72%
  Population Mitotic Cells (%): 51%
  Population Normal (%): 87%
  Population Pyknosed Nuclei (%): 42%
  Population Tubulin-Different-Phenotype (%): 35%
  Total Cell Count: 297
[2]
  Population Apoptotic (%): 13%
  Population Fragmented Nuclei (%): 8%
  Population Healthy Nuclei (%): 55%
  Population Hoechst High Intensity Objects (%): 2%
  Population Membrane Permeable-Phenotype (%): 5%
  Population Mitochondria Different-Phenotype (%): 14%
  Population Mitotic Cells (%): 86%
  Population Normal (%): 97%
  Population Pyknosed Nuclei (%): 35%
  Population Tubulin-Different-Phenotype (%): 14%
  Total Cell Count: 174
[3]
  Population Apoptotic (%): 62%
  Population Fragmented Nuclei (%): 11%
  Population Healthy Nuclei (%): 40%
  Population Hoechst High Intensity Objects (%): 18%
  Population Membrane Permeable-Phenotype (%): 1%
  Population Mitochondria Different-Phenotype (%): 96%
  Population Mitotic Cells (%): 38%
  Population Normal (%): 81%
  Population Pyknosed Nuclei (%): 47%
  Population Tubulin-Different-Phenotype (%): 88%
  Total Cell Count: 258
[4]
  Population Apoptotic (%): 16%
  Population Fragmented Nuclei (%): 14%
  Population Healthy Nuclei (%): 59%
  Population Hoechst High Intensity Objects (%): 4%
  Population Membrane Permeable-Phenotype (%): 2%
  Population Mitochondria Different-Phenotype (%): 32%
  Population Mitotic Cells (%): 83%
  Population Normal (%): 95%
  Population Pyknosed Nuclei (%): 26%
  Population Tubulin-Different-Phenotype (%): 33%
  Total Cell Count: 214
[5]
  Population Apoptotic (%): 53%
  Population Fragmented Nuclei (%): 15%
  Population Healthy Nuclei (%): 45%
  Population Hoechst High Intensity Objects (%): 10%
  Population Membrane Permeable-Phenotype (%): 0%
  Population Mitochondria Different-Phenotype (%): 59%
  Population Mitotic Cells (%): 46%
  Population Normal (%): 89%
  Population Pyknosed Nuclei (%): 39%
  Population Tubulin-Different-Phenotype (%): 31%
  Total Cell Count: 290
[6]
  Population Apoptotic (%): 27%
  Population Fragmented Nuclei (%): 19%
  Population Healthy Nuclei (%): 69%
  Population Hoechst High Intensity Objects (%): 3%
  Population Membrane Permeable-Phenotype (%): 16%
  Population Mitochondria Different-Phenotype (%): 5%
  Population Mitotic Cells (%): 72%
  Population Normal (%): 96%
  Population Pyknosed Nuclei (%): 11%
  Population Tubulin-Different-Phenotype (%): 17%
  Total Cell Count: 206
[7]
  Population Apoptotic (%): 69%
  Population Fragmented Nuclei (%): 15%
  Population Healthy Nuclei (%): 33%
  Population Hoechst High Intensity Objects (%): 18%
  Population Mitochondria Different-Phenotype (%): 88%
  Population Mitotic Cells (%): 30%
  Population Normal (%): 81%
  Population Pyknosed Nuclei (%): 50%
  Population Tubulin-Different-Phenotype (%): 80%
  Total Cell Count: 270
[8]
  Population Apoptotic (%): 28%
  Population Fragmented Nuclei (%): 19%
  Population Healthy Nuclei (%): 42%
  Population Hoechst High Intensity Objects (%): 6%
  Population Membrane Permeable-Phenotype (%): 1%
  Population Mitochondria Different-Phenotype (%): 21%
  Population Mitotic Cells (%): 71%
  Population Normal (%): 93%
  Population Pyknosed Nuclei (%): 38%
  Population Tubulin-Different-Phenotype (%): 25%
  Total Cell Count: 222
[9]
  Population Apoptotic (%): 60%
  Population Fragmented Nuclei (%): 26%
  Population Healthy Nuclei (%): 51%
  Population Hoechst High Intensity Objects (%): 10%
  Population Membrane Permeable-Phenotype (%): 4%
  Population Mitochondria Different-Phenotype (%): 26%
  Population Mitotic Cells (%): 39%
  Population Normal (%): 89%
  Population Pyknosed Nuclei (%): 22%
  Population Tubulin-Different-Phenotype (%): 24%
  Total Cell Count: 316
[10]
  Population Apoptotic (%): 38%
  Population Fragmented Nuclei (%): 21%
  Population Healthy Nuclei (%): 73%
  Population Hoechst High Intensity Objects (%): 6%
  Population Membrane Permeable-Phenotype (%): 20%
  Population Mitochondria Different-Phenotype (%): 1%
  Population Mitotic Cells (%): 61%
  Population Normal (%): 93%
  Population Pyknosed Nuclei (%): 5%
  Population Tubulin-Different-Phenotype (%): 17%
  Total Cell Count: 259
[11]
  Population Apoptotic (%): 65%
  Population Healthy Nuclei (%): 24%
  Population Hoechst High Intensity Objects (%): 15%
  Population Membrane Permeable-Phenotype (%): 0%
  Population Mitochondria Different-Phenotype (%): 83%
  Population Mitotic Cells (%): 34%
  Population Normal (%): 84%
  Population Pyknosed Nuclei (%): 58%
  Population Tubulin-Different-Phenotype (%): 70%
  Total Cell Count: 267
[12]
  Population Apoptotic (%): 29%
  Population Fragmented Nuclei (%): 17%
  Population Healthy Nuclei (%): 36%
  Population Hoechst High Intensity Objects (%): 6%
  Population Membrane Permeable-Phenotype (%): 2%
  Population Mitochondria Different-Phenotype (%): 32%
  Population Mitotic Cells (%): 70%
  Population Normal (%): 93%
  Population Pyknosed Nuclei (%): 46%
  Population Tubulin-Different-Phenotype (%): 35%
  Total Cell Count: 210
